From paper PMC11877486 (Science Progress, 2025)
Structures can show the parent of a compound that is named as a salt. Where two headings read alike, the source gives them in different places. Peptide text beside a SMILES is read from it.

Key:
[1] = Plasma concentration of colistin sulfate in patients on CVVHDF; type: in vivo; details: human, iv, SD
How it was run: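 Adult patients on CVVHDF (AN69 polyacrylonitrile filter; blood flow 100–200 ml/min) received iv colistin sulfate infused over 0.5 h or 2 h. At steady state, samples were drawn from the dorsal foot artery just before dosing (Cmin) and at roughly 0.5, 1, 2, 4 and 6 h after. Plasma was stored at −80°C. Colistin A and B were measured separately by UHPLC-MS/MS on a HILIC column (LOQ 0.027 and 0.053 mg/l) and summed. AUC0−24h was calculated by the trapezoidal rule.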

[2] = Population PK model; type: in vivo, human
How it was run: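 NONMEM 7.4 was fitted to 86 plasma concentrations from 20 CVVHDF patients, using FOCE to compare one- and two-compartment models. Interindividual variability was exponential. […] Validation used goodness-of-fit plots, a pcVPC with 1000 simulated patients and a 1000-sample bootstrap.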

[3] = derived from preclinical studies; cited from earlier work
[4] = cited from earlier work; for population typical value CL, previous research: critically ill patients
[5] = cited from earlier work
[6] = cited from earlier work; remark: listed apart in the source
[7] = tested on: isolated pathogens (CRO), mainly Klebsiella pneumoniae, Acinetobacter baumannii, Pseudomonas aeruginosa; test: Drug sensitivity of isolated pathogens; type: cell-based; details: all isolated pathogens (CRO) of the 20 patients
[8] = cited from earlier work; for population typical value of CL: critically ill patients

CC[C@H](C)CCCCC(=O)N[C@@H](CCN)C(=O)N[C@H](C(=O)N[C@@H](CCN)C(=O)N[C@H]1CCNC(=O)[C@H]([C@@H](C)O)NC(=O)[C@H](CCN)NC(=O)[C@H](CCN)NC(=O)[C@H](CC(C)C)NC(=O)[C@@H](CC(C)C)NC(=O)[C@H](CCN)NC1=O)[C@@H](C)O [colistin sulfate] (HELM PEPTIDE1{[CC[C@H](C)CCCCC(=O)[*:2]].[Dab].T.[Dab].[Dab].[Dab].[dL].L.[Dab].[Dab].T}$PEPTIDE1,PEPTIDE1,5:R3-11:R2$$$V2.0)
AUC(0-t) [1]: 12500 ± 6410 ng·h/mL
Q, bootstrap median ([2]; bootstrap, 1000 samples): 27.15 L/h
V1, bootstrap median ([2]; bootstrap, 1000 samples): 20.58 L
V2, bootstrap median ([2]; bootstrap, 1000 samples): 34.71 L
θCysC, bootstrap median ([2]; bootstrap, 1000 samples): −0.537
θwt, bootstrap median ([2]; bootstrap, 1000 samples): 1.189
CL, bootstrap median ([2]; bootstrap, 1000 samples, 989 successful): 3.18 L/h
θCysC, final model estimate ([2]; effect of CysC on CL, (CYSC/2.31)^θ): −0.626
θwt, final model estimate ([2]; effect of WT on CL, (WT/65)^θ): 1.030
clearance ([2]; human, plasma, iv): 61.5 mL/min
Q, final model estimate ([2]; intercompartmental clearance, patients on CVVHDF): 25.30 L/h
V1, final model estimate ([2]; volume of distribution in the central compartment, patients on CVVHDF): 20.50 L
V2, final model estimate ([2]; volume of distribution in the peripheral compartment, patients on CVVHDF): 33.20 L
protein binding rate [3]: about 50%
population typical value CL, previous research ([4]; first of two values): 0.994 L/h
population typical value CL, previous research ([4]; second of two values): 1.5 L/h
plasma concentration range ([4]; non-CRRT patients): 280 to 6200 ng/mL
steady-state trough concentration ([5]; CRRT group, p = 0.328 vs non-CRRT): 0.58 ± 0.30 mg/L
steady-state trough concentration ([5]; non-CRRT group): 0.64 ± 0.25 mg/L
solubility in water [6]: water-soluble

C[C@@H](O)[C@H]1C(=O)N2C(C(=O)O)=C(S[C@@H]3CN[C@H](C(=O)N(C)C)C3)[C@H](C)[C@H]12 [meropenem]
MIC [7]: ≥ 8 µg/mL

polymyxin B sulfate
population typical value of CL ([8]; CVVH group): 4.52 L/h
AUC ([8]; CVVH group, p < 0.001 vs non-CVVH): 27940 ± 10920 ng·h/mL
population typical value of CL ([8]; non-CVVH group): 1.95 L/h
AUC ([8]; non-CVVH group): 77890 ± 35660 ng·h/mL
